Sampled rows, rich in hits. Any-hit rate of the full collection: about 4%.
NR3A LBD binder: binders of NR3A ligand-binding domain, primary screen, biophysical, differential scanning fluorimetry, uHTS | Glutamate receptor ionotropic, NMDA 3A (GRIN3A) ligand-binding domain | NR3A LBD differential scanning fluorimetry, Tm shift; 0% = protein alone, 100% = glycine-bound protein | Tm shift relative to glycine control, % at 25 µM | 340,000 compounds, 2.5% hits | AID 1259313, 2017;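 active means melting temperature shift of at least 10% of the positive control shift, at one fixed dose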
FAS-TE inh: FAS thioesterase domain inhibitors, primary screen, biochemical, fluorescence intensity, uHTS; Fatty acid synthase (Homo sapiens), P49327; recombinant FAS-TE, OMFH fluorogenic substrate, fluorescence endpoint; inhibition, % at 15 µM; 360,000 compounds, 0.67% hits;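 active means compounds whose normalised, plate-corrected inhibition of enzyme fluorescence in the single-dose primary screen is 50% or more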;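 further: 0% = DMSO with enzyme and 100% = substrate without enzyme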
Target sequence (P49327 whole entry, looked up, the tested form may be a part): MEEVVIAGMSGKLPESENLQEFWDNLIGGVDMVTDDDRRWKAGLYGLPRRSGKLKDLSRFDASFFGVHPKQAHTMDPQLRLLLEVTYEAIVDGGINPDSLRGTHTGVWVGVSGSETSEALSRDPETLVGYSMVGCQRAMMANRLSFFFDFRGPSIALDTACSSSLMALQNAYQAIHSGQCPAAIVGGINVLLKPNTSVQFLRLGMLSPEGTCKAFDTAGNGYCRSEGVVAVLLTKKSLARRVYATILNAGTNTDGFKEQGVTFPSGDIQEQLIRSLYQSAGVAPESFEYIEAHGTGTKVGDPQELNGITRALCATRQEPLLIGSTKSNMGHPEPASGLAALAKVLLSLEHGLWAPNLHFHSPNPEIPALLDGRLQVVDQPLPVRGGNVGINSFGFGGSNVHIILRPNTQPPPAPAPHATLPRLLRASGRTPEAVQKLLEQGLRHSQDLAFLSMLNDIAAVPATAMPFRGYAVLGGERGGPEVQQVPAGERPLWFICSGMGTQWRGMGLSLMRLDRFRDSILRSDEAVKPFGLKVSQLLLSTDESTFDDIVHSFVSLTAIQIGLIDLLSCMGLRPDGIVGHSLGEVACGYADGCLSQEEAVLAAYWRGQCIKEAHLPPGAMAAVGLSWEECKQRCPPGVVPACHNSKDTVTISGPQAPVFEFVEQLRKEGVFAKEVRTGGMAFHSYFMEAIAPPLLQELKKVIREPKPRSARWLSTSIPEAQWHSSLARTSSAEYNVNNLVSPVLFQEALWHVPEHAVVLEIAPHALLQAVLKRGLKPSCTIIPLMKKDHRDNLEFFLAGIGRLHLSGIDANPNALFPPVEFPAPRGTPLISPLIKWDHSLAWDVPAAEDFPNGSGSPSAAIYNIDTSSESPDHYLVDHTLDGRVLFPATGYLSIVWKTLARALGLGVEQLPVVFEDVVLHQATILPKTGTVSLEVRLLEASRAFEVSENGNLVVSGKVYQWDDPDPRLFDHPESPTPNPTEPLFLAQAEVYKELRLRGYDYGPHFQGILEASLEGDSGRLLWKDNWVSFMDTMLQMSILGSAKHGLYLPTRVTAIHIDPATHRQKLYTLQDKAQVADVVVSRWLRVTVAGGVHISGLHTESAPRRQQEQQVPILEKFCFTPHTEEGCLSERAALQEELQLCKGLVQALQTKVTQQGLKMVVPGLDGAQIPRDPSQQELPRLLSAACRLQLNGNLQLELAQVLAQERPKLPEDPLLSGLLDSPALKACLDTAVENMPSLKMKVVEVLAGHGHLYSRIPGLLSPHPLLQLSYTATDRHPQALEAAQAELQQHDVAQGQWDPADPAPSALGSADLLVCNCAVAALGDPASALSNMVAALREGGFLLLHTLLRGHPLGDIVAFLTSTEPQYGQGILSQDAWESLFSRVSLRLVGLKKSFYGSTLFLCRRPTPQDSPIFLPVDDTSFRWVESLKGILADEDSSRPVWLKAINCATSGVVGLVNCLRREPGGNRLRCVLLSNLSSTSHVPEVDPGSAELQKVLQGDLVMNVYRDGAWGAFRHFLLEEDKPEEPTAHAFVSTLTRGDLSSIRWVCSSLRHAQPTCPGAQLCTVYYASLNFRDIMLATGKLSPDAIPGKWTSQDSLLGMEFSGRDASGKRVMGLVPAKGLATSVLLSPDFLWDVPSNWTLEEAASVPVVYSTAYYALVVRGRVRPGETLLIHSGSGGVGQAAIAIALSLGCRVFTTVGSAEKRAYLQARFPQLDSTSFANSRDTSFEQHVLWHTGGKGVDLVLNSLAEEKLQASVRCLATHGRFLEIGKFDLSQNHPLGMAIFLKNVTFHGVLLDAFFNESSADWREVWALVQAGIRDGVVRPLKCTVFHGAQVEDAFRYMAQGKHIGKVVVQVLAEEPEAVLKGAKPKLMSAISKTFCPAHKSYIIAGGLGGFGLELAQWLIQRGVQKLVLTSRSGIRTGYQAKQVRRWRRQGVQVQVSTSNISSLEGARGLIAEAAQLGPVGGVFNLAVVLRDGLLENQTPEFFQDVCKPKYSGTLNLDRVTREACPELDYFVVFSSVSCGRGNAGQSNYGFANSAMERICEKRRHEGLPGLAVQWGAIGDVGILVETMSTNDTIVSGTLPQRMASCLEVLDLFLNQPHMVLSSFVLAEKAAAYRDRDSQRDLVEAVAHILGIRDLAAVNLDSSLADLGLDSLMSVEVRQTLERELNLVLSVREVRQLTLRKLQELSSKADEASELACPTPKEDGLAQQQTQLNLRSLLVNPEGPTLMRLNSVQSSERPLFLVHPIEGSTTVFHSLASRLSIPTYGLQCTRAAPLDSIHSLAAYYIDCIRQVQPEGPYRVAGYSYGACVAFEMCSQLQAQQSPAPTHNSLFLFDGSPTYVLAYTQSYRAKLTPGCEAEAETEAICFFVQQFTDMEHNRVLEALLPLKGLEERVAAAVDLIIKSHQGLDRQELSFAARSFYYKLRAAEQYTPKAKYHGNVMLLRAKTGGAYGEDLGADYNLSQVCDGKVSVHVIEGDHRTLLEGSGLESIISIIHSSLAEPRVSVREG
Arr AP2 block: inhibitors of beta-arrestin/AP2 binding, primary screen, biochemical, GPCR trafficking, flow cytometry. beta-arrestin 1 C-terminal peptide binding to AP2 beta2-adaptin appendage (human). FITC-arrestin peptide / GST-AP2 beads; AP2 beta2 appendage carries R879A mutation. inhibition, % at 10 µM. 340,000 compounds, 0.31% hits;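 active means inhibition above a set limit, near 3 SD of compounds lacking own fluorescence, cut at about 54% in these data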;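 further: plate controls were DMSO wells for no effect and 5 µM unlabelled arrestin peptide for full effect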
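Material – GST-tagged AP2 beta2-adaptin appendage (R879A) on 4 µm glutathione beads · Probe or stimulus – fluorescein-tagged arrestin peptide at 50 nM final · Timing – 12 min plus 1 h, RT · Detection – bead flow cytometry, FITC channel · Read-out basis – inhibition as reduced fluorescein signal on beads, percent · Medium – PBS plus Tween 20 (0.05%) and BSA (0.1%)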
Cardio protect: cardioprotection against H2O2-induced cell death, primary screen, uHTS, H9c2 cells, ATPLite luminescence; H9c2 cardiomyocytes, H2O2 injury protection, 2 h; protection from H2O2 cell death, % at 20 µM; 360,000 compounds, 0.63% hits;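 active means compounds giving at least 50% protection of heart cells from peroxide-induced death in the single-dose screen, raw or plate-pattern-corrected value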;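 further: 0% = DMSO wells with peroxide and 100% = DMSO wells without peroxide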
SENP1 inh: human SENP1 catalytic domain inhibitors, primary screen, biochemical, FRET, uHTS; Sentrin-specific protease 1 (Homo sapiens), Q9P0U3; recombinant SENP1 catalytic domain, CyPet-SUMO1-YPet FRET cleavage; inhibition, % at 10 µM; 360,000 compounds, 0.21% hits;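 active means inhibition at least 30% at 10 µM, raw YFP signal under a set limit, fluorescence ratio 0.5 to 1.5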;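 further: 0% = enzyme with DMSO and 100% = no enzyme wells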
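Test system: recombinant human SENP1 catalytic domain, His6-tagged / Medium: pH 8 Tris buffer with EDTA, NaCl, BME, BSA, NP40, catalase / Also added: SUMO1 FRET substrate flanked by Cypet and Ypet, 25 nM / Times: 50 min reaction at room temperature / Signal: FRET, CFP and YFP emission / Control set: no-enzyme low control and enzyme-plus-DMSO high control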
hiPSC survival: enhancers of single-cell hiPSC survival, primary screen, ATPlite luminescence; AID 602274, 2012; 100% = ROCK inhibitor wells, 0% = DMSO; 360,000 compounds, 0.044% hits; survival enhancement, % at 20 µM; in the data active means survival enhancement above about 18%;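 further: cells exposed to compounds for 16 hours before the ATP read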
Arr-AP2 CP1: inhibitors of arrestin peptide binding to AP2, confirmation, biochemical, cherry pick 1, flow cytometry beads; shares compounds with Arr AP2 block; GST-AP2 beads, FITC arrestin peptide binding; GST-fused beta2-adaptin appendage, R879A mutant; inhibition, % at 10 µM; 1,300 compounds, 2% hits;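 active means inhibition above a set limit, roughly 3 SD of non-fluorescent compound noise, cut at about 38% in these data; inactive means inhibition at or below that limit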;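 further: loss of bead fluorescence from 50 nM FITC arrestin peptide bound to appendage; 0% = negative control wells and 100% = excess unlabelled arrestin peptide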
GST-FITC bead: GST-fluorescein capture on glutathione beads, confirmation, artefact control for arrestin-AP2 inhibitor project, biochemical, cherry pick 1, flow cytometry; shares compounds with Arr AP2 block; GST-fluorescein binding to GSH beads, fluorescence, counter-screen; inhibition, % at 10 µM; 1,300 compounds, 2% hits; AID 588338, 2011;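 active means inhibition above 50%, about 3 SD of the inhibition seen with non-fluorescent compounds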;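 further: fluorescein maleimide labelled GST captured on 4 micron glutathione beads; higher means more loss of bead fluorescence from quenching or blocked binding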
Active calls of the source: *.

What do the screens show for `COc1cccc(-n2c(-c3ccco3)nc3nc4ccccc4nc32)c1`?
NR3A LBD binder: 0; FAS-TE inh: 0; Arr AP2 block: 75*; Cardio protect: 2; SENP1 inh: -42; hiPSC survival: 0; Arr-AP2 CP1: 65*; GST-FITC bead: 174*

What do the screens show for `CCN(CC)c1ccc(NS(=O)(=O)c2ccc(-c3ccc(=O)[nH]n3)o2)c(C)c1`?
NR3A LBD binder: 4; FAS-TE inh: -6; Arr AP2 block: 57*; Cardio protect: -5; SENP1 inh: 2; hiPSC survival: 0; Arr-AP2 CP1: 2; GST-FITC bead: 6

Results for Cc1ccc(N/N=C(\C#N)C(N)=S)c(C)c1 ?
NR3A LBD binder: -2; FAS-TE inh: 0; Arr AP2 block: 57*; Cardio protect: -16; SENP1 inh: 8; hiPSC survival: -1; Arr-AP2 CP1: -1; GST-FITC bead: -1

How did Cc1ccc(/C(COc2ccccc2O)=N\O)cc1 do in these assays?
NR3A LBD binder: 2; FAS-TE inh: -3; Arr AP2 block: 57*; Cardio protect: -2; SENP1 inh: 0; hiPSC survival: 3; Arr-AP2 CP1: 8; GST-FITC bead: 0

What do the screens show for `Cn1c(=O)c2c(nc(Br)n2Cc2ccccc2Cl)n(C)c1=O`?
NR3A LBD binder: 0; FAS-TE inh: -3; Arr AP2 block: -4; Cardio protect: -4; SENP1 inh: -1; hiPSC survival: 1

Results for CC(C)(C)c1ccc(C(=O)N2CCOC23CCCCC3)cc1 ?
FAS-TE inh: 1; Cardio protect: -5; SENP1 inh: -1; hiPSC survival: 0

How did CC(C)Cn1c(N)c(C(=O)COC(=O)c2ccc(O)cc2)c(=O)n(C)c1=O do in these assays?
NR3A LBD binder: -4; FAS-TE inh: -2; Arr AP2 block: -8; Cardio protect: -5; SENP1 inh: -7; hiPSC survival: 0; Arr-AP2 CP1: -8; GST-FITC bead: -12

Results for COc1cccc(NC(=O)CC(=O)c2ccccc2)c1 ?
NR3A LBD binder: -7; FAS-TE inh: -6; Arr AP2 block: 63*; Cardio protect: -2; SENP1 inh: 1; hiPSC survival: 3; Arr-AP2 CP1: -1; GST-FITC bead: -8

Results for Cc1nn(-c2ccccc2)c2nc(-c3ccncc3)cc(C(=O)NCc3ccco3)c12 ?
NR3A LBD binder: 0; FAS-TE inh: 7; Arr AP2 block: 30; Cardio protect: 22; SENP1 inh: -25; hiPSC survival: 6

How did CN1OC[C@@H]2CN(C(=O)C(C)(C)C)[C@H](c3cccc(Oc4ccccc4)c3)C[C@@H]21 do in these assays?
FAS-TE inh: 1; Cardio protect: 4; SENP1 inh: 0; hiPSC survival: -1

How did CCOC(=O)C1=C(COC(=O)CCOc2cccc(C)c2)NC(=O)NC1C (centres undefined) do in these assays?
NR3A LBD binder: 1; FAS-TE inh: -6; Arr AP2 block: 11; Cardio protect: 6; SENP1 inh: 0; hiPSC survival: 0; Arr-AP2 CP1: -8; GST-FITC bead: -6

How did CNC(=O)C[C@H]1C(=O)N(Cc2ccccc2)C[C@@H]1C do in these assays?
FAS-TE inh: -7; Cardio protect: 4; SENP1 inh: 0; hiPSC survival: 4

What do the screens show for `COC(=O)c1ccc(COc2cccn3c(N(C)C(=O)CCC4CCCC4)c(C)nc23)cc1`?
FAS-TE inh: 21; Cardio protect: -15; SENP1 inh: -3; hiPSC survival: 1

What do the screens show for `N#Cc1sc2nc(-c3cccs3)cc(-c3ccc(Cl)cc3)c2c1N`?
NR3A LBD binder: 2; FAS-TE inh: 13; Arr AP2 block: 61*; Cardio protect: -9; SENP1 inh: -29; hiPSC survival: -2; Arr-AP2 CP1: -11; GST-FITC bead: 9

What do the screens show for `COc1ccc(OCC(=O)NNC(=O)CCc2ccccc2)cc1`?
NR3A LBD binder: -1; FAS-TE inh: -9; Arr AP2 block: 31; Cardio protect: 9; SENP1 inh: 2; hiPSC survival: -1

What do the screens show for `COC(=O)[C@]12CCCCC=C1N(Cc1ccco1)C(=O)[C@H](CC(=O)N1CCOCC1)C2`?
FAS-TE inh: -15; SENP1 inh: 2; hiPSC survival: 0

How did CCOc1ncccc1C(=O)Nc1ccc(OC)c(S(=O)(=O)N2CCOCC2)c1 do in these assays?
NR3A LBD binder: 0; FAS-TE inh: -3; Arr AP2 block: 0; Cardio protect: 8; SENP1 inh: 1; hiPSC survival: 0; Arr-AP2 CP1: 1; GST-FITC bead: 3

How did O=C(CCCN1CCC(C(O)c2ccc(F)cc2)CC1)c1ccc(F)cc1 (centres undefined) do in these assays?
FAS-TE inh: 0; Cardio protect: -1; SENP1 inh: 0; hiPSC survival: -1

What do the screens show for `CCCC1(c2ccccc2)NC(=O)N(CC(=O)Nc2ccc3c(c2)OCCO3)C1=O` (centres undefined)?
NR3A LBD binder: -1; FAS-TE inh: 2; Arr AP2 block: 65*; Cardio protect: -2; SENP1 inh: 0; hiPSC survival: 0; Arr-AP2 CP1: 20; GST-FITC bead: 1

How did CCOC(=O)C1CCN(c2cc3c(cc2NC(=O)c2ccccc2Cl)n(C)c(=O)n3C)CC1 do in these assays?
NR3A LBD binder: 0; FAS-TE inh: 9; Arr AP2 block: -6; Cardio protect: 56*; SENP1 inh: -1; hiPSC survival: 0; Arr-AP2 CP1: -4; GST-FITC bead: 1

Results for CCOC(=O)C1CCN(c2cc3c(cc2NC(=O)c2ccc(F)cc2)n(C)c(=O)n3C)CC1 ?
NR3A LBD binder: -5; FAS-TE inh: 20; Arr AP2 block: 36; Cardio protect: 81*; SENP1 inh: 1; hiPSC survival: 0; Arr-AP2 CP1: -9; GST-FITC bead: -5

What do the screens show for `CCOc1ncccc1C(=O)Nc1cc(S(=O)(=O)N2CCCCC2)ccc1C`?
NR3A LBD binder: -2; FAS-TE inh: -4; Arr AP2 block: 4; Cardio protect: 0; SENP1 inh: 0; hiPSC survival: 0; Arr-AP2 CP1: 7; GST-FITC bead: 6

High-throughput results as filed in PubChem.
